Series [1] in a line: Inhibition of bovine liver beta-glucosidase using 10 mM p-nitrophenyl-[…]-D-glucopyranoside as substrate. Further details: species or system Bos taurus.
The target in series [2] is T1, Beta-galactosidase (Bos taurus, UniProt Q58D55).
T1 sequence (Q58D55 whole entry): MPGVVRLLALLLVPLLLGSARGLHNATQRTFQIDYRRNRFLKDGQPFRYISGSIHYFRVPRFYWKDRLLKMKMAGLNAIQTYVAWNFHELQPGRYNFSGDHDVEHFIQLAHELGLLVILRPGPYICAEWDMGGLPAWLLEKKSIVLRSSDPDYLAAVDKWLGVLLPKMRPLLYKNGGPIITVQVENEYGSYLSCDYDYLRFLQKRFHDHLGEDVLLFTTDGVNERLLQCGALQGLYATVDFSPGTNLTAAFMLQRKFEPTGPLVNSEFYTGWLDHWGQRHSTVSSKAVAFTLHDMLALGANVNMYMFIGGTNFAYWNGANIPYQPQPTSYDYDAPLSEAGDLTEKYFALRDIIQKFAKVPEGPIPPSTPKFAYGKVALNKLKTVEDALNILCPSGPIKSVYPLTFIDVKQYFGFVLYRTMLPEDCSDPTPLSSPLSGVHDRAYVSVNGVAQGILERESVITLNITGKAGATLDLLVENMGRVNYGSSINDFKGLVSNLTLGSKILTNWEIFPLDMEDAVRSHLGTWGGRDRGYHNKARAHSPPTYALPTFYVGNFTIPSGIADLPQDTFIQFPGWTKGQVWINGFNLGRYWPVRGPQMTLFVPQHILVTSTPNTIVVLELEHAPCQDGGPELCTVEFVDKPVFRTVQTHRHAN
The series is described as follows: Inhibition of bovine liver beta-galactosidase using 10 mM p-nitrophenyl-beta-D-galactopyranoside as substrate. Summed up: (§1)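 Enzyme (0.1 U/cm3; A. niger α-galactosidase or bovine liver β-galactosidase) was preincubated with inhibitor for 1 h at 37 °C. Substrate was 10 mM p-nitrophenyl α- or β-D-galactopyranoside in 200 mM sodium acetate, reacted 10 min at 37 °C. The reaction was stopped with 200 mM borate pH 9.8 and released p-nitrophenol read at 420 nm. Ki came from Lineweaver–Burk plots; values are the average of five assays.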

The target in series [3] is T2, Alpha-mannosidase (Canavalia ensiformis) (UniProt C0HJB3).
T2 sequence (whole entry): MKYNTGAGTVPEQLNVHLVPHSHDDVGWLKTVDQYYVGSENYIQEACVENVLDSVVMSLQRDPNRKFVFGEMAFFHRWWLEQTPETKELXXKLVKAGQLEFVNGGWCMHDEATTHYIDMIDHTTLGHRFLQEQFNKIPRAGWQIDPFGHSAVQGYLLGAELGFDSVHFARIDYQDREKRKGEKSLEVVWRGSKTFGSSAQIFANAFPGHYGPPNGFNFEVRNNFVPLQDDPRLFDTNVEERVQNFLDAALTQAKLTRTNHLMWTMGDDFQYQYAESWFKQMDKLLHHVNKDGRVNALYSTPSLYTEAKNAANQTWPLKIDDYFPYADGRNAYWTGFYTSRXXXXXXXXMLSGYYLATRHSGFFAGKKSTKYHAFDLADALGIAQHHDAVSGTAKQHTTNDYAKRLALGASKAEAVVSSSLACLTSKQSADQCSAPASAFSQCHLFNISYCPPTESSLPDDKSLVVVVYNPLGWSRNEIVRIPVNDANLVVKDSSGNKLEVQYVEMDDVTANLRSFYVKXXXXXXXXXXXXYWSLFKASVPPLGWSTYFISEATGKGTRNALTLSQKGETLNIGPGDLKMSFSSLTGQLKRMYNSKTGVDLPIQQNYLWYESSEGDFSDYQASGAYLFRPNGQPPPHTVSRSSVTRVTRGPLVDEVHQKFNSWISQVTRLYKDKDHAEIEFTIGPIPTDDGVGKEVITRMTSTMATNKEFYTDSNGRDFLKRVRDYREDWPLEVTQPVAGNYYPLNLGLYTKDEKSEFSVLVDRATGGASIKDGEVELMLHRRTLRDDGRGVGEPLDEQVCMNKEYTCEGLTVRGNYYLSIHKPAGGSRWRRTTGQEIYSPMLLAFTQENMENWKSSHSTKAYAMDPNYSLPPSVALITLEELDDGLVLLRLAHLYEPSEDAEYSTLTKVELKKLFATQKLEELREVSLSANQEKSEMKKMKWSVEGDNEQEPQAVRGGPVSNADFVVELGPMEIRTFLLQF
The series can be described thus: Inhibition of jack bean alpha-mannosidase at 1 mM using 10 mM p-nitrophenyl-alpha-D-mannopyranoside as substrate. Put shortly:
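Jack bean α-mannosidase (0.1 U/cm3) was preincubated with inhibitor for 1 h at 37 °C. Substrate was 10 mM p-nitrophenyl α-D-mannopyranoside in 100 mM citrate pH 4.5, reacted 10 min at 37 °C. The reaction was stopped with 200 mM borate pH 9.8 and absorbance read at 420 nm. Ki came from Lineweaver–Burk plots; average of five assays. NI means under 50% inhibition at 1 mM.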

The test system of series [4] is Aspergillus niger. The series is described as follows: Inhibition of aspergillus niger alpha-galactosidase at 1 mM using 10 mM p-nitrophenyl-alpha-D-galactopyranoside as substrate. Summed up:
(§2)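 Galactosidase (0.1 U cm−3) was preincubated with compound 1 h at 37 °C. Reaction used 10 mM p-nitrophenyl-α- or β-D-galactopyranoside in 200 mM sodium acetate, 10 min at 37 °C, stopped with 200 mM borate pH 9.8. Read at 420 nm. NI means no 50% inhibition at 1 mM. Five assays averaged.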

Series [5] is described as follows: Inhibition of rice alpha-glucosidase using 10 mM p-nitrophenyl-alpha-D-glucopyranoside as substrate. Also noted: species or system Oryza sativa. Put shortly:
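Rice α-glucosidase (0.1 U cm−3) was preincubated with compound 1 h at 37 °C. Reaction used 10 mM p-nitrophenyl-α-D-glucopyranoside in 100 mM phosphate pH 6.8, 10 min at 37 °C, stopped with 0.1 M Na2CO3. p-Nitrophenol was read at 420 nm. Ki came from Lineweaver–Burk plots. Average of five assays.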

Series [6] has as its system Splenocyte. The series is described as follows: Immunostimulating activity in Swiss albino mouse Splenocytes assessed as increase in IL-6 secretion at 2.5 uM by ELISA in presence of 10 uM ConA relative to control. Type of series: functional. Summed up:
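Splenocytes (2 × 10^6 cells/well) were stimulated with 10 μM Con A plus compound (2.5 or 5 μM). Supernatant IL-6 was measured by sandwich ELISA: sample 2 h at 37 °C, biotinylated antibody 1 h, streptavidin–HRP, then substrate in the dark. Absorbance was read at 550 nm with 450 nm correction against an IL-6 standard curve. Mean ± SEM, n = 5.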
Background: An ELISA detects its analyte on a solid surface through an enzyme-linked reagent.

In series [7] the target is T3, Beta-galactosidase (Bos taurus) (UniProt Q58D55).
T3 sequence (whole entry): T1 sequence (Q58D55 whole entry)
The series is described as follows: Inhibition of bovine liver beta-galactosidase at 1 mM using 10 mM p-nitrophenyl-beta-D-galactopyranoside as substrate. Put shortly: as §2

In series [8] the test system is Splenocyte. The series can be described thus: Immunostimulating activity in Swiss albino mouse Splenocytes assessed as ConA-induced cell proliferation > 5 uM after 72 hrs by MTT assay. Type of series: functional, cell-based. On the technique in general: Tetrazolium assays rely on reduction of a dye to a coloured formazan, in cell work by metabolically active cells.

A short description of series [9]: Cytotoxicity against Swiss albino mouse Splenocytes assessed as cell proliferation at 0.5 to 5 uM after 72 hrs by MTT assay. In kind it is cell-based. The settings on record: splenocyte. Put shortly:
(§3)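 Swiss albino mouse splenocytes (2 × 10^6 cells/well) were treated with Con A alone or with test samples at final 0.5, 1, 2.5 and 5 μM. Con A is given as final 10 μg/mL in methods and 10 μM in text. Cells were held 72 h at 37 °C, 5% CO2, in RPMI with 10% FCS, then read by MTT. Values are % of Con A-treated cells (100%), mean ± SEM, n = 5.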

Series [10] relates to Splenocyte. The series can be described thus: Immunostimulating activity in Swiss albino mouse Splenocytes assessed as increase in ConA-induced IFN-gamma secretion at 2.5 uM by ELISA. In kind it is functional, cell-based. Put shortly:
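IFN-γ was measured by ELISA in supernatants of splenocytes (2 × 10^6 cells/well). Cells were unstimulated, stimulated with Con A (10 μM), or given Con A plus compound (2.5 or 5 μM) for 24 h. Mean ± SEM, n = 5.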

Series [11] deals with Oryza sativa. The series can be described thus: Inhibition of rice alpha-glucosidase at 1 mM using 10 mM p-nitrophenyl-alpha-D-glucopyranoside as substrate. Summed up: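 Rice α-glucosidase (0.1 U cm−3) was preincubated with compound 1 h at 37 °C. Reaction used 10 mM p-nitrophenyl-α-D-glucopyranoside in 100 mM phosphate pH 6.8, 10 min at 37 °C, stopped with 0.1 M Na2CO3. p-Nitrophenol was read at 420 nm. NI means no 50% inhibition at 1 mM. Ki came from Lineweaver–Burk plots. Average of five assays.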

Series [12] has as its system Splenocyte. The series is described as follows: Immunostimulating activity in Swiss albino mouse Splenocytes assessed as decrease in ConA-induced IL-4 secretion at 2.5 uM by ELISA. In kind it is functional. Summed up: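 Supernatants came from Con A-stimulated splenocytes (2 × 10^6 cells/well) with compound at 2.5 or 5 μM. They were spun 2000g for 5 min and stored at −70 °C. IL-4 was measured by ELISA: sample 2 h at 37 °C, then peroxidase conjugate 1 h, substrate developed in the dark. Absorbance was read at 550 nm with 450 nm correction and quantified from an IL-4 standard curve. n = 5.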

The test system of series [13] is Splenocyte. The series can be described thus: Immunostimulating activity in Swiss albino mouse Splenocytes assessed as increase in ConA-induced cell proliferation upto 2.5 uM after 72 hrs by MTT assay. Type of series: functional, cell-based. Summed up: as §3
Series [14] is described as follows: Immunostimulating activity in Swiss albino mouse Splenocytes assessed as increase in ConA-induced cell proliferation at 0.5 uM after 72 hrs by MTT assay. Type of series: functional, Splenocyte. Put shortly:
as §3

Series [15] in a line: Inhibition of aspergillus niger alpha-galactosidase using 10 mM p-nitrophenyl-alpha-D-galactopyranoside as substrate. Put shortly: as §1
Series [16] can be described thus: Immunostimulating activity in Swiss albino mouse Splenocytes assessed as increase in ConA-induced cell proliferation at 5 uM after 72 hrs by MTT assay. In kind it is functional, Splenocyte. Put shortly:
as §3

A short description of series [17]: Immunostimulating activity in Swiss albino mouse Splenocytes assessed as increase in ConA-induced cell proliferation at 1 uM after 72 hrs by MTT assay. Type of series: functional, Splenocyte. Summed up: as §3
Series [18] in a line: Immunostimulating activity in Swiss albino mouse Splenocytes assessed as increase in ConA-induced cell proliferation at 2.5 uM after 72 hrs by MTT assay. Type of series: functional, Splenocyte. Put shortly:
as §3

Series [19] concerns the target T4, Alpha-mannosidase (Canavalia ensiformis, UniProt C0HJB3).
T4 sequence (C0HJB3 whole entry): T2 sequence (whole entry)
The series can be described thus: Inhibition of jack bean alpha-mannosidase using 10 mM p-nitrophenyl-alpha-D-mannopyranoside as substrate. Put shortly:
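Jack bean α-mannosidase (0.1 U cm−3) was preincubated with compound 1 h at 37 °C. Reaction used 10 mM p-nitrophenyl-α-D-mannopyranoside in 100 mM citrate pH 4.5, 10 min at 37 °C, stopped with 200 mM borate pH 9.8. Read at 420 nm. IC50 and Ki were determined, Ki from Lineweaver–Burk double-reciprocal plots. Mean of five assays.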

Active and inactive are the calls of the source. The rule behind the calls is not given here.

What is called IC50 is the midpoint of a concentration-inhibition curve. One may read the Ki as the equilibrium dissociation constant of an inhibitor or competing ligand from its target. A higher Ki goes with weaker binding. In general, inhibition refers to how much of the control response was suppressed. For the molecule `OCCN1C[C@H](O)[C@@H](O)[C@H](O)[C@H]1CO` [MIGLITOL], the IC50 in series [1] is 342 µM; in series [2], 200 µM; in series [5] it was 0.1 µM. The results for the Ki in [1], in [2] and in series [5] were 32 µM, 100 µM and 0.06 µM, respectively. For the same molecule, the inhibition in series [3] and in [4] was < 50% throughout.
As for `O=C1CC[C@@]2(COCc3ccccc3)[C@@H](O)[C@H](O)[C@H](O)CN12`, the IC50 in series [1] came to 342 µM. For the same molecule, in series [1], the affinity, expressed as Ki, was 113 µM. In [6], the “fold change (FC)” value was 4.9. The inhibition in series [7], in series [3], in [4] and in series [11] was < 50% throughout. Besides, in series [8], the result was inactive. Also, in [9], the Activity entry is listed as “Non-toxic”. In addition, the result in series [10] and in series [13] was Active. Also, the inhibition at 2.5 µM in series [12] stood at 40%.
As to `O=C1CC[C@]2(CO)[C@@H](O)[C@H](O)[C@@H](O)CN12`, the IC50 in [1] worked out at 22 µM; in series [2], 0.8 µM; in series [15] it was 0.42 µM; in series [19], 0.056 µM. Also, the Ki in [1] came to 11 µM; in series [2] it was 0.2 µM; in [15], 0.33 µM; in [19], 0.035 µM. The Activity was 13% in series [14]; 103% in series [16]; 80% in [17]; “Non-toxic” in series [9]; 130% in series [18]. Besides, the “fold change (FC)” value in series [6] is 12.1. Besides, the outcome in series [8] was inactive. Moreover, the outcome in series [10] and in series [13] was Active. The inhibition in [11] was < 50%. Also, in series [12], the inhibition at 2.5 µM stood at 57%.

Values taken from ChEMBL document CHEMBL3621047, “Quaternary Indolizidine and Indolizidone Iminosugars as Potential Immunostimulating and Glycosidase Inhibitory Agents: Synthesis, Conformational Analysis, Biological Activity, and Molecular Docking Study” (J Med Chem, 2015).
